Compound activity deposited in PubChem BioAssay by Broad Institute.
FGF22 binding = binders of recombinant human FGF22 by thermal shift | Q9HCT0 | SYPRO orange fluorescence; percent of sucrose octasulfate shift, DMSO zero | activity (Tm shift, normalised), % at 9.99 µM | hit rate 1.5% among 340,000 | AID 651658;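 active = mean Tm shift, scaled 0 neutral to 100 positive control, at about 1.3% or above, every replicate too, limit read from the data; inconclusive = no clear call, values can overlap the other calls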
Target sequence (Q9HCT0 whole entry, looked up): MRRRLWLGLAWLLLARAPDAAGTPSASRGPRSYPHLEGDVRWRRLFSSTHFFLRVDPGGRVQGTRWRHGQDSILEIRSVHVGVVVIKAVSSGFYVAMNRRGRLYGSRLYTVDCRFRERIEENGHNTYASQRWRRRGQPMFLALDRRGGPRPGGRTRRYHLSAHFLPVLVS
CFTR F508del cor = correctors of CFTR F508del function in bronchial epithelial cells. CFBE cells, YFP halide quenching; stimulated with forskolin plus potentiator P3; % fluorescence drop versus neutral controls. activity (quench increase), % at 7.58 µM. hit rate 0.36% among 350,000;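 active = mean added fluorescence quench of at least 8% versus neutral control, with both replicates also reaching 8%; inconclusive = only one of the mean or replicate conditions met; inactive = mean below 8% and not both replicates reaching 8%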;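 note: cells transiently co-express mutant CFTR-F508del with the halide-sensitive YFP; corrector assay measuring rescue of mutant channel to the surface after 24 h compound exposure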
ERAP1 inh = blocks human ERAP1 aminopeptidase activity | hit rate 0.15% among 340,000 | AID 652197 | recombinant ERAP1, Leu-AMC fluorescence, 60 min | inhibition, % at 10.7 µM;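 active = mean replicate inhibition of at least 30%, or all replicates individually reaching that 30% level; inactive = mean below 30% and not every replicate reaching it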
E-sel inducer = induces E-selectin expression in human endothelial cells. HUVEC E-selectin immunofluorescence imaging; normalized: neutral wells 0, TNF-alpha wells 100. activation, % at 7.58 µM. hit rate 0.37% among 260,000. AID 686992;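 active = mean E-selectin-positive cell signal at least 10% of the positive control, reached in at least 60% of replicates, without over 20% cell loss; inconclusive = no rule given, readout overlaps actives, possibly toxicity-flagged; inactive = the rest, including those meeting only one limit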
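Test system – human umbilical vein endothelial cells (HUVEC), E-selectin induction · Input – 3,000 HUVEC seeded per well · Buffer or medium – EGM-2, gelatin · Compound dosing – single-point compound dose · Detection – immunofluorescence imaging · Measure – percent E-selectin-positive cells · Controls – TNF-alpha high, DMSO low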
DENV2 CPE = protects cells from dengue virus 2 cytopathic effect | hit rate 1.7% among 350,000 | DENV2-infected cells, cytopathic effect rescue, plate reader | CPE inhibition, % at 9.99 µM; in the data active = CPE inhibition above about 20%, passing the limit was not always enough; inconclusive = no clear call, values can overlap the other calls; tested in BHK-21 cells
Large screens that a line does not name were inactive; ! = not confirmed by another sample. Sampled rows, rich in hits. Any-hit rate of the full collection: about 3.7%.

C[C@@H](NC(=O)c1ncn2c1c(=O)[nH]c1cccnc12)c1ccccc1	none
O=C(NN=C1CCCC1)c1[nH]c2ccc(Cl)cc2c1-c1ccccc1	CFTR F508del cor 14
COc1ccc(S(=O)(=O)Nc2ccc3c(c2)C(=O)N([C@H](C)CO)C[C@H](C)[C@H](CN(C)S(=O)(=O)c2ccc(OC)cc2)OCCCC[C@H](C)O3)cc1	none (no result: ERAP1 inh)
COc1ccccc1NS(=O)(=O)c1cc(NC(=O)c2sc3cc(Cl)ccc3c2Cl)ccc1C	FGF22 binding 44 (no result: E-sel inducer)
C[C@H](CO)N1C[C@H](C)[C@H](CN(C)Cc2ccc(-c3ccccc3)cc2)Oc2ccc(NC(=O)Cn3cnnn3)cc2CC1=O	none
CCCn1c(SCC(=O)NC)nc2sc3c(c2c1=O)CCC3	none
NC(=O)NC(=O)COC(=O)CC12CC3CC(CC(C3)C1)C2	FGF22 binding 44 (no result: E-sel inducer)
CCOc1ccc(CC(=O)Nc2ccc(NC(=O)c3ccco3)cc2)cc1OCC	FGF22 binding 44
CCNC(=O)C[C@@H]1CC[C@H]2[C@H](COc3ccc(NC(=O)c4ccccc4Cl)cc3C(=O)N2C)O1	none (no result: ERAP1 inh)
O=C(C[C@H]1C[C@@H]2c3cc(NC(=O)CC4CC4)ccc3O[C@@H]2[C@H](CO)O1)NCc1ccccc1	DENV2 CPE 98
COc1ccc(S(=O)(=O)N(C)C[C@H]2Oc3c(NC(=O)NC4CCCCC4)cccc3C(=O)N([C@@H](C)CO)C[C@H]2C)cc1	none
CCCS(=O)(=O)N1CCN(S(=O)(=O)c2ccccc2[N+](=O)[O-])CC1	FGF22 binding 43 (no result: E-sel inducer)
C[C@H](CO)N1C[C@H](C)[C@@H](CN(C)C(=O)Nc2ccc(F)cc2)Oc2cc(-c3cccc(C(=O)N(C)C)c3)ccc2S1(=O)=O	none
CCN1C(=O)Nc2cccc3cccc1c23	none
Cc1ccc(Cc2c(-c3ccc(C)cc3)nc3c(C)cc(Br)cn23)cc1	CFTR F508del cor 10.8
COC(=O)C[C@@H]1C[C@H]2c3cc(NC(=O)CC4CC4)ccc3O[C@H]2[C@@H](CO)O1	DENV2 CPE 24!
CCCCCCCCCCC(C(=O)O)C1(C(=O)O)CCC(=O)O1 (stereo not drawn)	ERAP1 inh 38.5 (no result: E-sel inducer)
CCOC(=O)C1(CCOc2ccccc2)CCN(CCCn2cccn2)CC1	FGF22 binding 42.9 (no result: E-sel inducer)
Cc1cccc(NC(=O)Nc2ccc(Cl)cc2)n1	none (no result: E-sel inducer)
Cn1cnc(C(=O)N2CCN(C(=O)OC(C)(C)C)CC2)c1C(=O)N1CCN(C(=O)OC(C)(C)C)CC1	ERAP1 inh 105.8 (no result: E-sel inducer)
Cc1nn(CC(=O)O)c(C)c1[N+](=O)[O-]	none (no result: E-sel inducer)
COc1ccc2c3c(n(C)c2c1)[C@@H](CO)N(C(=O)NC(C)C)CC31CN(CC2CCOCC2)C1	none
COC(=O)C[C@@H]1C[C@H]2c3cc(NC(=O)C4CCOCC4)ccc3O[C@H]2[C@@H](CO)O1	none
CN(C)C(=O)C[C@H]1CC[C@H]2[C@@H](COc3ccc(NC(=O)NCc4ccccc4)cc3C(=O)N2C)O1	none
O=C(c1ccccn1)N1CC2(C1)[C@@H](c1ccccc1)[C@H](CO)N2Cc1ccc(Cl)cc1	none
C[C@@H]1CN([C@@H](C)CO)C(=O)c2cc(NC(=O)Nc3ccc4c(c3)OCO4)ccc2O[C@@H](C)CCCCO[C@@H]1CN(C)S(=O)(=O)c1ccccc1	none
O=C(N[C@@H]1C=C[C@H](CC(=O)N2CCc3ccccc3C2)O[C@@H]1CO)C1CCC1	DENV2 CPE 98 (no result: FGF22 binding)
CCCN(C)C1CN(Cc2cn(Cc3ccc(C)cc3)nn2)S(=O)(=O)C1 (stereo not drawn)	DENV2 CPE 25
CC(C)NC(=O)Nc1ccc2c(c1)C(=O)N(C)[C@@H]1CC[C@H](CC(=O)NCC(F)(F)F)O[C@H]1CO2	none (no result: ERAP1 inh)
C[C@H](NC(=O)C1CCN(S(=O)(=O)c2ccccc2)CC1)C(=O)NC1CC1	FGF22 binding 43.0
Cc1ccc(/C=N/NC(=O)Cn2cnc3ccccc32)cc1	none
Cc1ccccc1-c1ccc([C@@H]2[C@@H](CO)N3C(=O)CN(C(=O)Cc4ccccn4)C[C@H]23)cc1	none
COC(=O)c1ccc(NC(=O)COc2cccc3c2OC(C)(C)C3)cc1	none (no result: E-sel inducer)
CC(=O)c1ccc(NC(=S)Nc2ccc(Br)c(Cl)c2)cc1	FGF22 binding 1.4, DENV2 CPE inconclusive (no result: E-sel inducer)
Cc1c(C(C)C)c(=O)n(-c2ccc(S(=O)(=O)NC3CCCCC3)cc2)n1C	none (no result: E-sel inducer)
Cc1cc(C(=O)O/N=C(\N)c2ccc(C(C)(C)C)cc2)no1	DENV2 CPE 65 (no result: ERAP1 inh)
O=[N+]([O-])c1ccc(N2CCN(S(=O)(=O)c3ccccc3[N+](=O)[O-])CC2)cc1N1CCc2ccccc2C1	DENV2 CPE 112 (no result: CFTR F508del cor, E-sel inducer)
Nc1cc(N)nc(SCC(=O)NCc2ccc3c(c2)OCO3)n1	none
CCCn1c(=O)c(C(=O)NNS(=O)(=O)c2ccc(C)cc2)c(O)c2ccccc21	DENV2 CPE 35 (no result: E-sel inducer)
Cc1ccnc2c1ccc1cccnc12	CFTR F508del cor 9.4 (no result: E-sel inducer)
O=C(Nc1cc(F)ccc1F)N1CC(=O)N2[C@H](CO)[C@@H](c3ccc(-c4ccccc4)cc3)[C@H]2C1	DENV2 CPE inconclusive (no result: FGF22 binding)
Cc1ccc(NC2CNC(=O)NC2=O)cc1C (stereo not drawn)	none
C[C@H]1CCCCO[C@@H](CN(C)C(=O)Nc2ccc(C(F)(F)F)cc2)[C@@H](C)CN([C@@H](C)CO)C(=O)c2cc(NC(=O)Nc3ccc(F)cc3)ccc2O1	CFTR F508del cor 8.3
COc1ccc2c3c(n(C)c2c1)[C@@H](CO)N(Cc1ccc(Cl)cc1)CC31CN(CC2CC2)C1	none
CC(=O)c1c(C)oc2c1C(=O)c1ccccc1C2=O	none (no result: CFTR F508del cor)
COc1ccccc1NC(=O)Nc1ccc(Cc2ccncc2)cc1	FGF22 binding 43
Clc1cccc(Cc2c(-c3cccc(Br)c3)nc3c4ccccc4ccn23)c1	FGF22 binding 43.3
